KCNQ1 act = potentiators or activators of human KCNQ1 potassium channel; CHO-K1 KCNQ1, thallium flux FluxOR fluorescence; active compounds read high; B-score at 10 µM; 310,000 tested, 0.35% active;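 active = fluorescence ratio B-score, a plate-corrected score, at least three library SD, with initial intensity B-score within 5 SD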
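assay system = CHO-K1 cells stably expressing KCNQ1 | medium = assay buffer, equal DMSO in all wells | timing = 37 °C overnight plating, 90-min dark dye load, 20-min compound pretreatment | measured by = kinetic FluxOR thallium fluorescence, 10-s 1-Hz baseline, 110-s post-stimulus read | measure = fluorescence change relative to baseline, converted to B score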
KCNK3 inh = human KCNK3 channel inhibition, primary screen; O14649; CHO-KCNK3 thallium flux, FluxOR fluorescence; active compounds read low; 340,000 tested, 0.84% active; B-score at 10 µM;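 active = B-score under library mean minus 4 SD, starting fluorescence ratio at most library mean plus 5 SD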;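 also: more negative B-score means stronger inhibition of thallium flux through KCNK3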
Cl transport mod = modulators of human KCC2 chloride dependent transport; B-score of Tl+ flux slope (higher = more flux/activation; lower = inhibition) at 10 µM; 190,000 tested, 2.2% active; Q9H2X9; KCC2 cells, thallium flux FluoZin-2 fluorescence;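 active = thallium flux slope and its plate-corrected score both differing from the plate sample mean at a set confidence after two filtering rounds, in either direction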;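 also: slope of fluorescence scaled to starting intensity during 10 to 20 s after thallium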
KCNQ1 block = blocks the human KCNQ1 potassium channel; 310,000 tested, 1.3% active; CHO-K1 KCNQ1, FluxOR thallium flux fluorescence; active compounds read high; AID 2642; B-score at 10 µM; P51787;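 active = compounds whose thallium flux B-score, printed positive for inhibition, exceeds three library SD while starting fluorescence stays within three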;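 also: channel opened by potassium depolarization with thallium stimulus after 20 min compound exposure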
KCNK9 inh = inhibitors of human KCNK9 two-pore domain potassium channel; Q9NPC2; HEK293 KCNK9, FluxOR thallium flux fluorescence; active compounds read low; B-score at 10 µM; 310,000 tested, 1.2% active;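 active = ratio B-score over 3 SD below the library mean, with starting fluorescence within 5 SD of its mean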;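 also: negative B-score means less thallium flux so channel inhibition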
hERG rescue = hERG (human) protection from proarrhythmic block. CHO-hERG, FluxOR thallium flux, dofetilide IC70 present. activation (rescue from dofetilide block), less the hit threshold, % at 10 µM. 310,000 tested, 0.51% active. AID 1511;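 active = activation above the mean of controls blocked by dofetilide plus 5 SD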;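 also: thallium influx through hERG after potassium depolarization seen as dye fluorescence rise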
Target sequence (Q12809 whole entry, looked up): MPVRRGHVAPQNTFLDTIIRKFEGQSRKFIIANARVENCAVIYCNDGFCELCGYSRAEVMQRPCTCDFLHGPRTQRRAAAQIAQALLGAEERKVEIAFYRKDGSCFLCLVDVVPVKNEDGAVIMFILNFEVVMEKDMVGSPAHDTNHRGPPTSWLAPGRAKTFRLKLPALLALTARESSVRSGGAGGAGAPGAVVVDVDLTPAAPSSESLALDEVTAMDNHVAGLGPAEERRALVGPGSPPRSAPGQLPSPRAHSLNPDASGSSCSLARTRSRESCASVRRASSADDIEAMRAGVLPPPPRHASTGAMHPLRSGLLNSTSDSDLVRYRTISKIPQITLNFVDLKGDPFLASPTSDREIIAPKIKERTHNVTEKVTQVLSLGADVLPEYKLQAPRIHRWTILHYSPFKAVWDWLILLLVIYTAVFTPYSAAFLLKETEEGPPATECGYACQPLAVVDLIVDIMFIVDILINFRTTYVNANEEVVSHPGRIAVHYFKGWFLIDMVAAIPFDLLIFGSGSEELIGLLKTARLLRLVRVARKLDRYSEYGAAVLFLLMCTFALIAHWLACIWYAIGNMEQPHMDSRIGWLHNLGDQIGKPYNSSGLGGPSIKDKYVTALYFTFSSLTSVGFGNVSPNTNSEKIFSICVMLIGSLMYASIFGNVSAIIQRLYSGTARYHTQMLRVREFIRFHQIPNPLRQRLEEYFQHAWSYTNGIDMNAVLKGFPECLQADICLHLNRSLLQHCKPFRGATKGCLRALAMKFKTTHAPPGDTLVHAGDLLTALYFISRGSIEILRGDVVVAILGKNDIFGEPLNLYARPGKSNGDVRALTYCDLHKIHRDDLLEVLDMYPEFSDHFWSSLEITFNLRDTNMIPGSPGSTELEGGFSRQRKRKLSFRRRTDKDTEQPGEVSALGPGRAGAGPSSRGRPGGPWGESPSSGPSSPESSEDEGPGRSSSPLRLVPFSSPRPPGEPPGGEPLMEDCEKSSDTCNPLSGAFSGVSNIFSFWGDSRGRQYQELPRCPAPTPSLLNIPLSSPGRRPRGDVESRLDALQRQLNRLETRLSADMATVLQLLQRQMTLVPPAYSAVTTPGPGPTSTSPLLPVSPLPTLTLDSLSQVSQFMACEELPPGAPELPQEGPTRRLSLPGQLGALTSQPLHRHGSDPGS
KCC2 sec1 = confirmation of human KCC2 transport modulators | shares compounds with Cl transport mod | HEK293-KCC2, thallium flux, FluoZin2 fluorescence; active compounds read high | normalised thallium flux (F/F0 slope) at 10 µM | 3,700 tested, 15% active | AID 1713;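 active = thallium flux slope above the same plate's solvent-only control mean plus 3 SD; inconclusive = the two replicate wells disagree; inactive = no significant difference from solvent-only control wells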
KCC2 bumet counter = thallium flux despite bumetanide block in KCC2 cells, secondary assay 3. shares compounds with Cl transport mod. HEK293-KCC2 + bumetanide/ouabain, thallium flux FluoZin2; active compounds read high. normalized thallium flux at 10 µM. 3,700 tested, 49% active;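 active = thallium entry rate above the same plate's blocked-transporter control wells by more than 3 SD; inconclusive = the two repeat wells disagree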;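 also: raw slope of fluorescence over initial fluorescence between 10 and 20 s after thallium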
KCC2 secondary2 = confirmation of human KCC2 transport modulators | HEK293-KCC2, thallium flux FluoZin2 fluorescence; actives lie on both sides; F/F0 rise rate, 10–20 s post-thallium | 3,700 tested, 23% active | normalized thallium flux at 10 µM | shares compounds with Cl transport mod;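 active = thallium flux slope more than 3 SD above or below the plate's solvent-only control mean, mostly below; inconclusive = the two repeat wells disagreed; inactive = no significant shift from solvent-only controls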
HEK293 Tl flux = parental HEK flux effect, counter-screen. thallium flux rate (normalised fluorescence) at 10 µM. 3,700 tested, 46% active. AID 1716. HEK293 parental cells, thallium flux FluoZin2, ouabain; baseline-ratio fluorescence slope, 10–20 s after thallium. shares compounds with Cl transport mod;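 active = thallium flux rate significantly above the same plate's solvent-only control wells, beyond their mean plus 3 SD; inconclusive = the two replicate wells gave conflicting results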
KCC2 retest ouab = confirmation of human KCC2 modulators with ouabain; HEK293-KCC2, thallium flux FluoZin2 fluorescence; bidirectional: low = inhibitor, high = activator; raw Tl+ flux slope (below DMSO = inhibition, above = activation) at 10 µM; 3,700 tested, 48% active; shares compounds with Cl transport mod;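 active = thallium flux slope beyond 3 SD from same-plate DMSO control mean in most replicates, usually higher, sometimes lower; inconclusive = repeat tests gave conflicting results; inactive = no significant difference from controls in most replicates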;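 also: slope of initial-normalized fluorescence between seconds 10 and 20 after thallium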
HEK counter2 = counter-screen for KCC2 modulators: effect in parental HEK293 cells; shares compounds with Cl transport mod; thallium flux FluoZin-2 fluorescence slope; thallium flux slope at 10 µM; 3,700 tested, 33% active;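 active = thallium flux slope above the same plate's solvent-control mean plus 3 SD in both duplicate wells; inconclusive = duplicate wells that disagreed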;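 also: run without ouabain in cells lacking the KCC2 cotransporter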
Hits are given with their value. Compounds with a hit are over-represented: about 4.1% of the library has one in this group of screens.

Screening O=C(Cc1ccccc1)Nc1ccc(NC(=O)c2cccc(Cl)c2)cc1 returned KCNQ1 act inactive, KCNK3 inh inactive, Cl transport mod inactive, KCNQ1 block inactive, KCNK9 inh inactive and hERG rescue inactive.
For Fc1ccc(COc2ccc3ccccc3c2CNc2nn[nH]n2)cc1 the results were KCNQ1 act inactive, KCNK3 inh inactive, Cl transport mod -4.6, KCNQ1 block inactive, KCNK9 inh inactive, hERG rescue inactive, KCC2 sec1 inactive, KCC2 bumet counter inactive, KCC2 secondary2 0.021, HEK293 Tl flux inconclusive, KCC2 retest ouab 0.0092 and HEK counter2 inconclusive.
`O=C(Nc1nc2ccc(F)cc2s1)c1ccccn1` gave KCNQ1 act inactive, Cl transport mod 60, KCNQ1 block inactive, KCNK9 inh inactive, hERG rescue inactive, KCC2 sec1 inactive, KCC2 bumet counter 0.096, KCC2 secondary2 0.061, HEK293 Tl flux 0.056, KCC2 retest ouab 0.076 and HEK counter2 0.052.
For CN1CC(C(=O)Nc2ccc(F)c(Cl)c2)CC1=O (stereo not given) the results were KCNQ1 act inactive, KCNK3 inh inactive, KCNQ1 block inactive, KCNK9 inh inactive and hERG rescue inactive.
Screening CN(C)c1ncc(S(=O)(=O)c2ccccc2)c(-c2ccc(Cl)cc2Cl)n1 returned KCNQ1 act inactive, KCNK3 inh inactive, Cl transport mod -5.7, KCNQ1 block inactive, KCNK9 inh inactive, hERG rescue inactive, KCC2 sec1 inactive, KCC2 bumet counter inactive, KCC2 secondary2 inactive, HEK293 Tl flux inactive, KCC2 retest ouab inactive and HEK counter2 inactive.
`Cc1[nH]c(=S)sc1Cc1ccc(F)cc1` gave KCNQ1 act 9, KCNK3 inh inactive, Cl transport mod 39.5, KCNQ1 block inactive, KCNK9 inh inactive, hERG rescue inactive, KCC2 sec1 inactive, KCC2 bumet counter 0.119, KCC2 secondary2 0.0842, HEK293 Tl flux 0.0887, KCC2 retest ouab 0.102 and HEK counter2 0.0672.
`COCCNC(=S)N/N=C(\C)c1cc2ccccc2o1` gave KCNQ1 act inactive, KCNK3 inh inactive, Cl transport mod 19, KCNQ1 block inactive, KCNK9 inh inactive, hERG rescue inactive, KCC2 sec1 inactive, KCC2 bumet counter 0.025, KCC2 secondary2 inconclusive, HEK293 Tl flux 0.022, KCC2 retest ouab 0.029 and HEK counter2 0.018.
`CCS(=O)c1ccccc1C(=O)OCC(=O)N1CCC(c2ccccc2)=N1` (stereo not given) gave KCNK3 inh inactive.
CCn1cc(CNC(=O)C2CCC(=O)N(Cc3ccc(Cl)cc3)C2)cn1 (stereo not given) was read as KCNQ1 act inactive, KCNK3 inh inactive, KCNQ1 block inactive, KCNK9 inh inactive and hERG rescue inactive.
O=C(c1ccc([N+](=O)[O-])cc1)N(Cc1ccccc1)c1ccccn1 was read as KCNQ1 act inactive, KCNK3 inh inactive, Cl transport mod inactive, KCNQ1 block inactive, KCNK9 inh inactive and hERG rescue inactive.
For COc1ccc(/C(O)=C2/C(=O)C(=O)N(CCN(C)C)C2c2ccccn2)cc1OC (stereo not given) the results were KCNQ1 act inactive, KCNK3 inh inactive, Cl transport mod 4, KCNQ1 block inactive, KCNK9 inh inactive, hERG rescue inactive, KCC2 sec1 inactive, KCC2 bumet counter inactive, KCC2 secondary2 inactive, HEK293 Tl flux inconclusive, KCC2 retest ouab inactive and HEK counter2 inconclusive.
For Cc1noc(/C=C/N(C)C)c1S(=O)(=O)N(C)CC(=O)NC1CCCCC1 the results were KCNQ1 act inactive, KCNK3 inh inactive, Cl transport mod -7.1, KCNQ1 block inactive, KCNK9 inh inactive, hERG rescue inactive, KCC2 sec1 inactive, KCC2 bumet counter inactive, KCC2 secondary2 inactive, HEK293 Tl flux inconclusive, KCC2 retest ouab inconclusive and HEK counter2 inactive.
CCc1cc2ccc(OC)cc2nc1SCC(=O)N1CCN(C(=O)c2ccco2)CC1 was read as KCNQ1 act inactive, KCNK3 inh inactive, Cl transport mod -4.1, KCNQ1 block inactive, KCNK9 inh inactive, hERG rescue inactive, KCC2 sec1 inactive, KCC2 bumet counter inactive, KCC2 secondary2 0.024, HEK293 Tl flux 0.0052, KCC2 retest ouab 0.012 and HEK counter2 0.0084.
CCOC(=O)c1sc(Nc2nc3c(OC)cccc3s2)nc1C was read as KCNQ1 act inactive, KCNK3 inh inactive, Cl transport mod 26, KCNQ1 block inactive, KCNK9 inh inactive, hERG rescue inactive, KCC2 sec1 inactive, KCC2 bumet counter 0.012, KCC2 secondary2 0.041, HEK293 Tl flux 0.025, KCC2 retest ouab 0.038 and HEK counter2 0.018.
Screening CCCCCn1nnc2c(=O)oc3ccccc3c21 returned KCNQ1 act inactive, KCNK3 inh inactive, KCNQ1 block inactive, KCNK9 inh inactive, hERG rescue inactive, KCC2 sec1 inactive, KCC2 bumet counter inactive, KCC2 secondary2 0.023, HEK293 Tl flux 0.0053, KCC2 retest ouab 0.01 and HEK counter2 inconclusive.
Screening Cc1cccc(-c2nnc(NC(=O)c3ccc(Cl)cc3)o2)c1 returned KCNQ1 act 9, KCNK3 inh inactive, Cl transport mod 91.4, KCNQ1 block inactive, KCNK9 inh inactive, hERG rescue inactive, KCC2 sec1 0.0704, KCC2 bumet counter 0.162, KCC2 secondary2 0.0775, HEK293 Tl flux inconclusive, KCC2 retest ouab 0.121 and HEK counter2 0.0716.
Screening Cc1c(Cl)cccc1NC(=O)CSc1ncnc2c1cnn2CCO returned KCNQ1 act inactive, KCNK3 inh inactive, KCNQ1 block inactive, KCNK9 inh inactive and hERG rescue inactive.
For CSc1nc2nc(C)c(CCC(=O)OCC(=O)Nc3ccc(F)cc3)c(C)n2n1 the results were KCNK3 inh inactive.
`COCCN(C(=O)c1ccc(C)c(S(=O)(=O)N2CCOCC2)c1)c1c(N)n(CC(C)C)c(=O)[nH]c1=O` gave KCNK3 inh inactive.

Screens deposited in PubChem BioAssay by several laboratories.
